From ChEMBL document CHEMBL1126990, “Design and synthesis of 18F-labeled neurotoxic analogs of MPTP” (J Med Chem, 1993)

Legend:
Mus musculus [1] = organism: Mus musculus; assay: Biodistribution of [18F]-radiolabeled compound in the mouse blood after 5 minutes (average uptake in (%injected dose)/(% body weight); format: ADME, organism-based; settings: in vivo
Summary of the method: (§1)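 Adult male C57 Black mice (about 20 g), anesthetized with 1 mg sodium pentobarbital ip, given 0.1 mL (~0.05 mCi) tracer via tail vein. Killed by cervical dislocation at set times (5–90 min). Organs sampled, counted, weighed. Injected dose measured against weighed standards, minus residual tail activity. %id/g multiplied by body weight gives normalized uptake. Mean ± SD, N = 3 (N = 2 at 5 min).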

Mus musculus [2] = organism: Mus musculus; assay: Biodistribution of [18F]-radiolabeled compound in the mouse kidney after 15 minutes (average uptake in (%injected dose)/(% body weight); format: ADME, organism-based; settings: in vivo, 0.25 h; summary of the method: as §1
[3] = separate experiments, n=4); format: ADME
Summary of the method: (§2)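 Rat liver MAO (crude P2 mitochondrial fraction from adult male Wistar rats, in pH 7.4 phosphate buffer) incubated with substrate at 30 μM to 5 mM; colorimetric detection of H2O2 formed. Blanks contained 0.1 mM pargyline. Vmax and Km from linear regression of Lineweaver-Burk plots; means ± SE of n separate experiments; ANOVA with post-hoc Scheffe test.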

Mus musculus [4] = organism: Mus musculus; assay: Biodistribution of [18F]-radiolabeled compound in the mouse kidney after 60 minutes (average uptake in (%injected dose)/(% body weight); format: ADME, organism-based; settings: in vivo, 1 h; summary of the method: as §1
Mus musculus [5] = organism: Mus musculus; assay: Biodistribution of [18F]-radiolabeled compound in the mouse liver after 30 minutes (average uptake in (%injected dose)/(% body weight); format: ADME, organism-based; settings: in vivo, 0.5 h; summary of the method: as §1
Mus musculus [6] = organism: Mus musculus; assay: Biodistribution of [18F]-radiolabeled compound in the mouse blood after 90 minutes (average uptake in (%injected dose)/(% body weight); format: ADME, organism-based; settings: in vivo, 1.5 h; summary of the method: as §1
Mus musculus [7] = organism: Mus musculus; assay: Biodistribution of [18F]-radiolabeled compound in the mouse blood after 15 minutes (average uptake in (%injected dose)/(% body weight); format: ADME, organism-based; settings: in vivo, 0.25 h; summary of the method: as §1
Mus musculus [8] = organism: Mus musculus; assay: Biodistribution of [18F]-radiolabeled compound in the mouse liver after 15 minutes (average uptake in (%injected dose)/(% body weight); format: ADME, organism-based; settings: in vivo, 0.25 h; summary of the method: as §1
Mus musculus [9] = organism: Mus musculus; assay: Biodistribution of [18F]-radiolabeled compound in the mouse muscle after 15 minutes (average uptake in (%injected dose)/(% body weight); format: ADME, organism-based, Muscle tissue; settings: in vivo, 0.25 h; summary of the method: as §1
Mus musculus [10] = organism: Mus musculus; assay: Biodistribution of [18F]-radiolabeled compound in the mouse lung after 90 minutes (average uptake in (%injected dose)/(% body weight); format: ADME, organism-based; settings: in vivo, 1.5 h; summary of the method: as §1
Mus musculus [11] = organism: Mus musculus; assay: Biodistribution of [18F]-radiolabeled compound in the mouse spleen after 5 minutes (average uptake in (%injected dose)/(% body weight); format: ADME, organism-based; settings: in vivo; summary of the method: as §1
Mus musculus [12] = organism: Mus musculus; assay: Biodistribution of [18F]-radiolabeled compound in the mouse intestine after 15 minutes (average uptake in (%injected dose)/(% body weight); format: ADME, organism-based; settings: in vivo, 0.25 h; summary of the method: as §1
Mus musculus [13] = organism: Mus musculus; assay: Biodistribution of [18F]-radiolabeled compound in the mouse spleen after 30 minutes (average uptake in (%injected dose)/(% body weight); format: ADME, organism-based; settings: in vivo, 0.5 h; summary of the method: as §1
Mus musculus [14] = organism: Mus musculus; assay: Biodistribution of [18F]-radiolabeled compound in the mouse spleen after 60 minutes (average uptake in (%injected dose)/(% body weight); format: ADME, organism-based; settings: in vivo, 1 h; summary of the method: as §1
Mus musculus [15] = organism: Mus musculus; assay: Biodistribution of [18F]-radiolabeled compound in the mouse bone after 5 minutes (average uptake in (%injected dose)/(% body weight); format: ADME, organism-based, Bone element; settings: in vivo; summary of the method: as §1
Mus musculus [16] = organism: Mus musculus; assay: Biodistribution of [18F]-radiolabeled compound in the mouse heart after 90 minutes (average uptake in (%injected dose)/(% body weight); format: ADME, organism-based; settings: in vivo, 1.5 h; summary of the method: as §1
Mus musculus [17] = organism: Mus musculus; assay: Biodistribution of [18F]-radiolabeled compound in the mouse muscle after 5 minutes (average uptake in (%injected dose)/(% body weight); format: ADME, organism-based, Muscle tissue; settings: in vivo; summary of the method: as §1
Mus musculus [18] = organism: Mus musculus; assay: Biodistribution of [18F]-radiolabeled compound in the mouse bone after 30 minutes (average uptake in (%injected dose)/(% body weight); format: ADME, organism-based, Bone element; settings: in vivo, 0.5 h; summary of the method: as §1
Mus musculus [19] = organism: Mus musculus; assay: Biodistribution of [18F]-radiolabeled compound in the mouse blood after 60 minutes (average uptake in (%injected dose)/(% body weight); format: ADME, organism-based; settings: in vivo, 1 h; summary of the method: as §1
Mus musculus [20] = organism: Mus musculus; assay: Biodistribution of [18F]-radiolabeled compound in the mouse kidney after 90 minutes (average uptake in (%injected dose)/(% body weight); format: ADME, organism-based; settings: in vivo, 1.5 h; summary of the method: as §1
Mus musculus [21] = organism: Mus musculus; assay: Biodistribution of [18F]-radiolabeled compound in the mouse lung after 5 minutes (average uptake in (%injected dose)/(% body weight); format: ADME, organism-based; settings: in vivo; summary of the method: as §1
[22] = Ratio between Vmax and Km; format: ADME; summary of the method: as §2
Mus musculus [23] = organism: Mus musculus; assay: Biodistribution of [18F]-radiolabeled compound in the mouse intestine after 30 min (average uptake in (%injected dose)/(% body weight); format: ADME, organism-based; settings: in vivo, 0.5 h; summary of the method: as §1
Mus musculus [24] = organism: Mus musculus; assay: Biodistribution of [18F]-radiolabeled compound in the mouse kidney after 5 minutes (average uptake in (%injected dose)/(% body weight); format: ADME, organism-based; settings: in vivo; summary of the method: as §1
Mus musculus [25] = organism: Mus musculus; assay: Biodistribution of [18F]-radiolabeled compoundP in the mouse spleen after 15 minutes (average uptake in (%injected dose)/(% body weight); format: ADME, organism-based; settings: in vivo, 0.25 h; summary of the method: as §1
Mus musculus [26] = organism: Mus musculus; assay: Biodistribution of [18F]-radiolabeled compound in the mouse heart after 5 minutes (average uptake in (%injected dose)/(% body weight); format: ADME, organism-based; settings: in vivo; summary of the method: as §1
Mus musculus [27] = organism: Mus musculus; assay: Biodistribution of [18F]-radiolabeled compound in the mouse liver after 60 minutes (average uptake in (%injected dose)/(% body weight); format: ADME, organism-based; settings: in vivo, 1 h; summary of the method: as §1

## CN1CC=C(c2ccccc2CF)CC1
Mus musculus [1]
  Time: 0.67 min
Mus musculus [2]
  Time: 2.64 min
[3]
  Km: 159 µM
Mus musculus [4]
  Time: 0.94 min
Mus musculus [5]
  Time: 1.36 min
Mus musculus [6]
  Time: 0.25 min
Mus musculus [7]
  Time: 0.66 min
Mus musculus [8]
  Time: 2.33 min
Mus musculus [9]
  Time: 0.54 min
Mus musculus [10]
  Time: 1.46 min
Mus musculus [11]
  Time: 1.37 min
Mus musculus [12]
  Time: 1.99 min
Mus musculus [13]
  Time: 1.04 min
Mus musculus [14]
  Time: 0.93 min
Mus musculus [15]
  Time: 0.87 min
Mus musculus [16]
  Time: 1.84 min
Mus musculus [17]
  Time: 0.61 min
Mus musculus [18]
  Time: 1.91 min
Mus musculus [19]
  Time: 0.31 min
Mus musculus [20]
  Time: 0.72 min
Mus musculus [21]
  Time: 6.33 min
[22]
  Ratio: 3.83
Mus musculus [23]
  Time: 1.06 min
Mus musculus [24]
  Time: 4.04 min
Mus musculus [25]
  Time: 1.33 min
Mus musculus [26]
  Time: 2.54 min
Mus musculus [27]
  Time: 0.72 min
